Measles CPE = protection of cells from measles virus; Measles virus-infected cells, CPE protection, absorbance; protection (pct of control), % at 4 µM; hit rate 1.5% among 140,000; AID 841; in the data active = protection mostly above about 24%, no sharp cut-off; inactive = mostly below about 26%
Yeast growth inh = chemicals that inhibit yeast BB579 growth in restrictive medium (lifespan-shortening candidates); S. cerevisiae BB579 growth, OD615, 48 h; hit rate 0.51% among 140,000; inhibition, % at 10 µM; AID 804;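 active = inhibition above a set limit, 3 SD over the mean compound inhibition, cut at about 44% in these data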
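Material: Saccharomyces cerevisiae DeaD strain BB579, replicative lifespan model yeast; buffer or medium: CSMM-D restrictive synthetic medium containing dextrose (glucose); compound: 10 µM single dose, DMSO 0.25%; timing: 48 h compound exposure at 30 °C after 4 h preincubation; signal: turbidity as optical density at 615 nm; benchmarks: positive control amphotericin B 10 µg/mL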
Yeast life ext = extends the lifespan of yeast; S. cerevisiae growth with nicotinamide, OD615; deaD strain in restrictive glucose medium; inhibition of the nicotinamide effect, % at 10 µM; hit rate 0.68% among 130,000;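 active = inhibition above a set limit, placed 3 SD over the median of all compounds, cut at about 26% in these data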;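 note: 0% = nicotinamide-treated wells and 100% = cells grown without nicotinamide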
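Assay system: DeaD-strain S. cerevisiae. Medium: CSMM-D glucose medium, restrictive. Reagent: nicotinamide, 1.5 mM, co-present with compound. Compound: 10 µM single point, 0.25% DMSO. Schedule: culture preincubation 4 h, compound exposure 48 h, both 30 °C. Detection: absorbance at 615 nm.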
RAM inhibit = inhibitors of the yeast RAM network; hit rate 1.8% among 190,000; inhibition, % at 50 µM; AID 868; S. cerevisiae dse1pr::URA3 reporter, 5-FOA growth OD615, 2 d; analog-sensitive cbk1-as2 kinase mutant strain;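 active = inhibition above a set limit, 3 SD over mean compound inhibition, cut at about 8.4% in these data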;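 note: 0% = DMSO-only wells with no growth and 100% = 10 µM 1-NA-PP1 full growth; inhibition rescues growth on 5-FOA so higher OD means more RAM inhibition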
Phagocyt inh = inhibitors of macrophage phagocytosis. AID 1029. inhibition, % at 5 µM. J774A.1 macrophage IgG-bead phagocytosis, imaging. hit rate 0.07% among 110,000;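 active = inhibition above the mean of the plate negative controls plus 5 SD, cut at about 13% in these data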;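 note: phagocytic index as fraction of beads internalized from green versus red external bead signal; plate controls were DMSO negative control for no effect and cytochalasin-D positive control for full effect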
An asterisk follows results filed as active; / = no result given. An excerpt weighted towards active compounds, which were near 3.6% of everything screened.

SMILES	Measles CPE	Yeast growth inh	Yeast life ext	RAM inhibit	Phagocyt inh
CC(=O)C(/C=N/c1ncc(C(F)(F)F)cc1Cl)=C(\C)O	/	/	/	3	/
O=C(COC(=O)c1cccc(S(=O)(=O)N2CCc3ccccc32)c1)Nc1ccc(Cl)cn1	35*	-32	-1	4	/
COCCN(C(=O)C(C)C)c1nnc(-c2ccc(C)cc2)s1	1	-15	-17	0	/
O=C(CNC(=O)C(c1ccccc1)c1ccccc1)OCC(=O)c1cccs1	15	0	-1	5	-10
CCCN1C(=O)/C(=C/c2c(NCCCOC(C)C)nc3c(C)cccn3c2=O)SC1=S	3	-19	9	9.4*	5
O=C(O)CSc1nnnn1C1CCCCC1	/	/	/	0	/
CCN(Cc1ccccc1)C(c1ccc(C(F)(F)F)cc1)c1nnnn1C(C)(C)C (stereo not given)	6	-24	/	11*	/
CCOc1ncnc2c1oc1nc(CC(C)C)c3c(c12)CC(C)(C)OC3	6	-49	14	10*	/
Nc1nc(C23CC4CCC(CC(C4)C2)C3)cs1	11	-36	6	2	-1
CN(C(=O)CSc1nc2ccccc2s1)c1c(N)n(Cc2ccccc2)c(=O)[nH]c1=O	/	/	/	2	/
CCOc1ccc(Cl)cc1S(=O)(=O)N1CCN(c2ccc(F)cc2)CC1	17	-32	-4	9.0*	0
Cc1cccc(NC(=O)COC(=O)c2ccc3c(=O)n4c(nc3c2)CCC4)c1	3	-28	-3	1	-4
COc1ccc(NC(=O)c2cc3c(s2)CCC(C)C3)cc1S(=O)(=O)N1CCOCC1 (stereo not given)	14	-58	2	5	-10
C=COC(=O)CSc1nc(-c2cccs2)ccc1C#N	20	-32	-27	8	-1
Cc1ccc(CSc2nnc(-c3ccc(S(=O)(=O)N4CCCC4)cc3)o2)cc1	8	-35	3	10*	0
O=S(=O)(c1ccc(-c2nnc(SCc3ccccc3)o2)cc1)N1CCCC1	9	-85	5	9.3*	-1
CCc1ccc(NC(=S)N2CCNC(=O)C2CC(=O)OC)cc1 (stereo not given)	/	/	/	1	/
O=c1[nH]ncc(N/N=C\c2ccncc2)c1Cl	/	/	/	2	/
O=C(NCC1(N2CCCCC2)CCCCC1)C1CC(=O)N(c2ccc3c(c2)OCCO3)C1 (stereo not given)	/	/	/	2	/
N#C/C(=N\Nc1cccc2ccccc12)c1nnc2n1CCCCC2	21	-8	-2	4	13
Cc1ccc(N2C(=O)CS/C2=C(\C(Cl)=C(Cl)Cl)[N+](=O)[O-])cc1	2	-9	-9	1	0
Cc1sc2ncnc(SCC(=O)Nc3nc(-c4ccc(F)c(F)c4)cs3)c2c1C	/	/	/	5	/
COc1ccc2c(=O)c3c(=O)n(Cc4ccco4)c(-c4ccc(C)cc4)nc3oc2c1	3	-38	47*	7	-2
CCOc1ccc(-n2c(SCC(=O)c3c(N)n(C)c(=O)n(C)c3=O)nnc2-c2cccnc2)cc1	22	-39	6	9.1*	-7
CCCCC(CC)CNC(=O)CCS(=O)(=O)c1cccc2nsnc12 (stereo not given)	3	-7	2	1	-1
SMILES	Measles CPE	Yeast growth inh	Yeast life ext	RAM inhibit	Phagocyt inh
COc1ccc(O)c(-c2cc(-c3cccc(Br)c3)n[nH]2)c1	7	9	-21	10*	1
CCOC(=O)C1CCN(C(=O)c2ccccc2NS(=O)(=O)c2ccc(F)cc2)CC1	8	-4	3	1	-5
CCCCSc1nc(C)c(C(C)=O)cc1C#N	2	50*	-16	10*	-1
CCCCCn1c(=O)[nH]c2cc(C(=O)NCCc3ccc(OC)c(OC)c3)ccc2c1=O	38*	-13	1	1	-1
COc1ccc(C)cc1NC(=O)C(Sc1nnc(Nc2cc(C)ccc2OC)s1)c1ccccc1 (stereo not given)	4	-60	9	8.5*	-6
CCN(C(=O)CN1CCN(S(=O)(=O)c2cc(Cl)ccc2Cl)CC1)c1c(N)n(Cc2ccccc2)c(=O)[nH]c1=O	30*	-20	-5	2	-5
O=C(/C(C=Nc1cc2c(oc1=O)CCCC2=O)=C(\O)c1ccccc1)c1ccccc1	/	/	/	5	/
COc1ccccc1C(=O)COC(=O)c1ccccc1OCC(=O)Nc1ccc(SC(F)F)cc1	13	-8	4	9.2*	-3
CC1CCN(S(=O)(=O)c2ccc(NC(=O)CN3CCOCC3)cc2)CC1	14	-5	-8	1	/
COc1ccccc1C1(CC(=O)O)CCOC(C)(C)C1 (stereo not given)	33*	-34	-5	1	0
CCOC(=O)CC(=O)CSc1nc2c(sc(=S)n2-c2ccc(OCC)cc2)c(=O)[nH]1	8	-36	14	8.7*	0
CCN(CC)C(=O)C(Sc1ccccc1)c1ccccc1 (stereo not given)	61*	-8	-8	0	1
CNC(=S)N(Cc1ccc(OC)cc1)Cc1cc2cc(C)ccc2[nH]c1=O	/	/	/	8.5*	/
CCCCCCN1N=C(C)C(C(=O)c2ccc(Cl)cc2)C1=O (stereo not given)	10	87*	-5	-1	-3
NC(=NCCc1ccccc1)NS(=O)(=O)c1ccc2ccccc2c1	10	-18	-2	3	-9
COc1ccc2[nH]c(C(O)(Cc3cccnc3)Cc3cccnc3)cc2c1	15	-17	5	2	-1
ClCc1nnc(-c2cc3c(s2)CCCC3)o1	/	/	/	7	/
O=C(Cn1cc([N+](=O)[O-])cn1)Nc1cccnc1	/	/	/	0	/
Cc1ccc(NC(=O)CCSCCC(=O)Nc2ccc(C)c(C)c2)cc1C	22	-16	-23	9.8*	/
CC(C)(C)OC(=O)[C@H]1[C@H](c2ccc([N+](=O)[O-])cc2)C2(C(=O)c3ccccc3C2=O)C2c3ccccc3C=NN21 (stereo not given in full)	6	-15	43*	6	9
COc1nc(OC)nc(N2CCC(C(=O)NC3CC3)CC2)n1	/	/	/	-1	/
COc1ccc2occ(NC(C)=O)c2c1	42*	-5	-6	0	-3
CCCCN1C(=O)C(O)(CC(=O)c2ccco2)c2cc(Br)ccc21 (stereo not given)	9	-23	-2	0	2
NC(=O)c1sc2nc3c(c(-c4cccs4)c2c1N)CCCCC3	61*	-14	-1	1	0
CC(NC(=S)NCCc1ccccc1)C(c1cccs1)N1CCN(Cc2ccccc2)CC1 (stereo not given)	3	27	-4	0	/
COc1ccc(C(=O)Nc2ccc(S(=O)(=O)Nc3nccc(C)n3)cc2)cc1OC	10	-22	-11	0	2
Cc1ccc(-c2csc(NC(=O)N3CCOCC3)n2)cc1	/	/	/	1	/
Cc1ccc(S(=O)(=O)c2c(N)n(CCN3CCOCC3)c3nc4ccccc4nc23)cc1C	7	-33	-3	11*	0

High-throughput results (PubChem)
